Experimental data as given in ChEMBL document CHEMBL4219184, “Design, synthesis, and biological evaluation of new B-RafV600E kinase inhibitors” (Bioorg Med Chem, 2018).
Values belong to the molecule of their own block, whether it stands above or below them. Active and inactive are the calls of the source. The calls are words filed in the database; no cut-off is given here.

Experiments:
A-375 [1] = assay: Antiproliferative activity against human A375 cells harboring BRAF V600E mutant after 48 hrs by MTT assay; assay type: functional, cell-based; settings: A-375, 48 h
Method in brief: (§1)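 MTT assay. Cells seeded at 10^4 per well in 96-well plates and left 24 h. Compounds then added at 0.01, 0.1, 1, 10 and 100 µM for 48 h. IC50 values calculated from the viability data.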

HT-29 = assay: Antiproliferative activity against human HT-29 cells harboring BRAF V600E mutant after 48 hrs by MTT assay; assay type: functional, cell-based; settings: HT-29, 48 h; method in brief: as §1
[2] = Antiproliferative activity against wild type BRAF expressing human WM1361 cells after 48 hrs by MTT assay; assay type: functional; settings: WM1361, 48 h; method in brief: as §1
[3] = target: Serine/threonine-protein kinase B-raf (Mus musculus, UniProt P28028, V600E); assay: Inhibition of mouse full length GST-tagged BRAF V600E mutant using recombinant human full length N-terminal His-tagged MEK1 as substrate preincubated for 1 hr followed by substrate addition measured after 25 mins by Nu-page gel-based phosphor screen analysis
HCT-116 = assay: Antiproliferative activity against wild type BRAF expressing human HCT116 cells after 48 hrs by MTT assay; assay type: functional, cell-based; settings: HCT-116, 48 h; method in brief: as §1
A-375 [4] = assay: Induction of apoptosis in human A375 cells assessed as early apoptotic cells at 4 uM after 24 hrs by Annexin V-FITC/propidium iodide double staining-based flow cytometry (reference value: 1.19%); assay type: functional
[5] = tested on: Serine/threonine-protein kinase B-raf (Homo sapiens), P15056 [V600E]; assay: Inhibition of BRAF V600E mutant in human A375 cells assessed as reduction in MEK phosphorylation by Western blot analysis; assay type: cell-based
Method in brief: (§2)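 Cells in 6-well plates were lysed in RIPA with PMSF on ice for 30 min and cleared at 12,000 g, 4 °C. Protein was measured by BCA, run on SDS-PAGE and moved to PVDF. Blots were blocked in 5% milk/TBST, given primary antibodies (1:500–1:1000) overnight at 4 °C, then HRP secondaries (1:5000–1:10000) for 1 h. Bands were detected by ECL.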

[6] = target: T1, Serine/threonine-protein kinase B-raf (Homo sapiens, UniProt P15056); assay: Induction of wild type BRAF activation in human WM1361 cells assessed as increase in MEK phosphorylation up to 0.15 uM by Western blot analysis; assay type: cell-based; method in brief: as §2
[7] = target: T1, Serine/threonine-protein kinase B-raf; assay: Inhibition of wild type BRAF in human WM1361 cells assessed as reduction in ERK phosphorylation at 0.5 uM by Western blot analysis; assay type: cell-based; method in brief: as §2
A-375 [8] = assay: Induction of apoptosis in human A375 cells assessed as viable cells at 1 uM after 24 hrs by Annexin V-FITC/propidium iodide double staining-based flow cytometry (reference value: 96.2%); assay type: functional; settings: A-375, 24 h, read-out: Activity
A-375 [9] = assay: Induction of apoptosis in human A375 cells assessed as late apoptotic cells at 4 uM after 24 hrs by Annexin V-FITC/propidium iodide double staining-based flow cytometry (reference value: 2.36%); assay type: functional
A-375 [10] = assay: Induction of apoptosis in human A375 cells assessed as viable cells at 4 uM after 24 hrs by Annexin V-FITC/propidium iodide double staining-based flow cytometry (reference value: 96.2%); assay type: functional; settings: A-375, 24 h, read-out: Activity
[11] = tested on: Serine/threonine-protein kinase B-raf (Homo sapiens), P15056 [V600E]; assay: Inhibition of BRAF V600E mutant in human A375 cells assessed as reduction in ERK phosphorylation by Western blot analysis; assay type: cell-based; method in brief: as §2
A-375 [12] = assay: Induction of apoptosis in human A375 cells assessed as necrotic cells at 1 uM after 24 hrs by Annexin V-FITC/propidium iodide double staining-based flow cytometry (reference value: 0.227%); assay type: functional
A-375 [13] = assay: Induction of apoptosis in human A375 cells assessed as late apoptotic cells at 1 uM after 24 hrs by Annexin V-FITC/propidium iodide double staining-based flow cytometry (reference value: 2.36%); assay type: functional
A-375 [14] = assay: Induction of apoptosis in human A375 cells assessed as early apoptotic cells at 1 uM after 24 hrs by Annexin V-FITC/propidium iodide double staining-based flow cytometry (reference value: 1.19%); assay type: functional
A-375 [15] = assay: Induction of apoptosis in human A375 cells assessed as early apoptotic cells at 2 uM after 24 hrs by Annexin V-FITC/propidium iodide double staining-based flow cytometry (reference value: 1.19%); assay type: functional
A-375 [16] = assay: Induction of apoptosis in human A375 cells assessed as viable cells at 2 uM after 24 hrs by Annexin V-FITC/propidium iodide double staining-based flow cytometry (reference value: 96.2%); assay type: functional; settings: A-375, 24 h, read-out: Activity
[17] = target: T1, Serine/threonine-protein kinase B-raf; assay: Induction of wild type BRAF activation in human WM1361 cells assessed as increase in ERK phosphorylation up to 0.15 uM by Western blot analysis; assay type: cell-based; method in brief: as §2
A-375 [18] = assay: Effect on total MEK protein levels in human A375 cells at 0.05 to 5 uM by Western blot analysis; assay type: ADME, cell-based; settings: a-375, 5 µM; method in brief: as §2
A-375 [19] = assay: Effect on total ERK protein levels in human A375 cells at 0.05 to 5 uM by Western blot analysis; assay type: ADME, cell-based; settings: a-375, 5 µM; method in brief: as §2
A-375 [20] = assay: Induction of apoptosis in human A375 cells assessed as late apoptotic cells at 2 uM after 24 hrs by Annexin V-FITC/propidium iodide double staining-based flow cytometry (reference value: 2.36%); assay type: functional
[21] = target: T1, Serine/threonine-protein kinase B-raf; assay: Inhibition of wild type BRAF in human WM1361 cells assessed as reduction in MEK phosphorylation at 0.5 uM by Western blot analysis; assay type: cell-based; method in brief: as §2
A-375 [22] = assay: Induction of apoptosis in human A375 cells assessed as necrotic cells at 2 uM after 24 hrs by Annexin V-FITC/propidium iodide double staining-based flow cytometry (reference value: 0.227%); assay type: functional
A-375 [23] = assay: Induction of apoptosis in human A375 cells after 24 hrs by Annexin V-FITC/propidium iodide double staining-based flow cytometry; assay type: functional, cell-based
A-375 [24] = assay: Induction of apoptosis in human A375 cells assessed as necrotic cells at 4 uM after 24 hrs by Annexin V-FITC/propidium iodide double staining-based flow cytometry (reference value: 0.227%); assay type: functional

Sequence of Serine/threonine-protein kinase B-raf (Mus musculus, UniProt P28028, V600E) (P28028 whole entry, looked up, stated change not applied): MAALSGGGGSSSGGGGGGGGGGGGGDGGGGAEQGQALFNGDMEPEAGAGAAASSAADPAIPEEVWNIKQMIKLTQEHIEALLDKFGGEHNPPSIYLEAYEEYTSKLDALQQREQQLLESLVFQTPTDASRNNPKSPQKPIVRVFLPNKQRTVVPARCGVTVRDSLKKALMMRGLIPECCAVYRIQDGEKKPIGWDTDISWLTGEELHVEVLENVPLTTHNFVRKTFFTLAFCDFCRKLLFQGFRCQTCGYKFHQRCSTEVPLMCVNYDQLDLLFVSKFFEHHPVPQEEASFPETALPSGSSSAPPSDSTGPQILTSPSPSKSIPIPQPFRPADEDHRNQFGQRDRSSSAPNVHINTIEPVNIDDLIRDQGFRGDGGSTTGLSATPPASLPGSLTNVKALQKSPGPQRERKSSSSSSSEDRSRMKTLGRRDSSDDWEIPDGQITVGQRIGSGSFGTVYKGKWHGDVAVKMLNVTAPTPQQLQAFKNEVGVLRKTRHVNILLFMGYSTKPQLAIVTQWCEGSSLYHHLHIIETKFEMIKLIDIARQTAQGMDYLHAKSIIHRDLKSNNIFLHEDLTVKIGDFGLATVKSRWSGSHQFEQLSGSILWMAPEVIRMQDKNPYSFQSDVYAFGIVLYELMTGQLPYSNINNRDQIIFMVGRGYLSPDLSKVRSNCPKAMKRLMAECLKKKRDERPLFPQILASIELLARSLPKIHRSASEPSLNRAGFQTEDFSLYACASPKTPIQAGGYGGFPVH
T1 sequence (P15056 whole entry): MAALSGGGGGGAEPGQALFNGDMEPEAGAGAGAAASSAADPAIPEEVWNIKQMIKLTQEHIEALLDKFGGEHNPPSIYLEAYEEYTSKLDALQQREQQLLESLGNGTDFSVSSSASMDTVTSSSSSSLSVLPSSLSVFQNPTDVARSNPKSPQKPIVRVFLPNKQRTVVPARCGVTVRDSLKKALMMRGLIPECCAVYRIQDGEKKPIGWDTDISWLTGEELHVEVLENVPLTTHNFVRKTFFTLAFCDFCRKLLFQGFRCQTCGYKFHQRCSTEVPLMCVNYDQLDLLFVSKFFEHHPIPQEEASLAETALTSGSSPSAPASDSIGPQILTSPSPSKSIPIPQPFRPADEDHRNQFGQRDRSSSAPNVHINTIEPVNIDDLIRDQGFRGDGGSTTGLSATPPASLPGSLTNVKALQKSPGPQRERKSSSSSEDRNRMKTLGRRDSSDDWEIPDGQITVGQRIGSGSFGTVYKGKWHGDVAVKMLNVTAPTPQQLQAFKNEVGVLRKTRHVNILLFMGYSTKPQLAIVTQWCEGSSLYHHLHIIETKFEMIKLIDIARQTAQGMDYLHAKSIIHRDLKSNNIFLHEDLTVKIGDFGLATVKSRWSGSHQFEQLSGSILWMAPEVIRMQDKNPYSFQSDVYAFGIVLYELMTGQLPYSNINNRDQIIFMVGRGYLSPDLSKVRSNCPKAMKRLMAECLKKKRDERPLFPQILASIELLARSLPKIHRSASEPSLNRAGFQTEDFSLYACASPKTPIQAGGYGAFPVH
Sequence of Serine/threonine-protein kinase B-raf (Homo sapiens), P15056 [V600E] (P15056 whole entry V600E): as the sequence (P15056 whole entry) above, with V600E counted along it

IC50 (A-375 [1]): 6.72 µM
IC50 (HT-29): 11.1 µM
IC50 [3]: 2610 nM
IC50 (HCT-116): 22.3 µM
SMILES: O=C(Nc1cccc(C(=O)Nc2ccc3[nH]ccc3c2)c1)c1ccc(Cl)cc1
IC50 [2]: 19.6 µM

IC50 (A-375 [1]): 5.74 µM
IC50 (HT-29): 14.4 µM
IC50 [3]: 2780 nM
IC50 (HCT-116): 29.2 µM
SMILES: O=C(Nc1cccc(C(=O)Nc2ccc3[nH]ncc3c2)c1)c1ccc(Br)cc1
IC50 [2]: 24.6 µM

IC50 (A-375 [1]): 7.46 µM
IC50 (HT-29): 11.5 µM
IC50 [3]: 810 nM
IC50 (HCT-116): 25.1 µM
SMILES: Cc1cccc(C(=O)Nc2cccc(C(=O)Nc3ccc4[nH]ncc4c3)c2)n1
IC50 [2]: 21.3 µM

IC50 (A-375 [1]): 5.78 µM
IC50 (HT-29): 10.6 µM
IC50 [3]: 3520 nM
IC50 (HCT-116): 23.8 µM
SMILES: O=C(Nc1ccc2[nH]ccc2c1)c1cccc(NC(=O)c2ccccn2)c1
IC50 [2]: 17.4 µM

IC50 (A-375 [1]): 8.83 µM
IC50 (HT-29): 12.2 µM
IC50 [3]: 1050 nM
IC50 (HCT-116): 24.9 µM
SMILES: O=C(Nc1ccc2[nH]ncc2c1)c1cccc(NC(=O)c2cccc(Cl)n2)c1
IC50 [2]: 27.2 µM

IC50 (A-375 [1]): 1.97 µM
inhibition [5]: Dose-dependent effect
Activity [6]: Not Active
IC50 (HT-29): 4.41 µM
inhibition [7]: Active
inhibition [11]: Dose-dependent effect
IC50 [3]: 180 nM
Activity [17]: Not Active
inhibition [21]: Active
IC50 (HCT-116): 18.7 µM
SMILES: O=C(Nc1cccc(C(=O)Nc2ccc3[nH]ncc3c2)c1)c1ccc(C(F)(F)F)cc1
Activity (A-375 [4]): 12.2%
viability at 1 µM (A-375 [8]): 80.3%
Activity (A-375 [9]): 16.1%
viability at 4 µM (A-375 [10]): 71%
Activity (A-375 [12]): 1.56%
Activity (A-375 [13]): 10.1%
Activity (A-375 [14]): 8.05%
Activity (A-375 [15]): 10.7%
IC50 [2]: 12.8 µM
viability at 2 µM (A-375 [16]): 73.7%
Activity (A-375 [18]): Non-Toxic
Activity (A-375 [19]): Non-Toxic
Activity (A-375 [20]): 14.6%
Activity (A-375 [22]): 1.05%
Activity (A-375 [23]): Dose-dependent effect
Activity (A-375 [24]): 0.652%

IC50 (A-375 [1]): 6.49 µM
IC50 (HT-29): 10.6 µM
IC50 [3]: 2110 nM
IC50 (HCT-116): 21.2 µM
SMILES: O=C(Nc1cccc(C(=O)Nc2ccc3[nH]ccc3c2)c1)c1ccccc1
IC50 [2]: 24.6 µM

IC50 (A-375 [1]): 7.62 µM
IC50 (HT-29): 17.9 µM
IC50 [3]: 3040 nM
IC50 (HCT-116): 32.5 µM
SMILES: O=C(Nc1cccc(C(=O)Nc2ccc3[nH]ncc3c2)c1)c1ccc(Cl)cc1
IC50 [2]: 30.8 µM

IC50 (A-375 [1]): 7.58 µM
IC50 (HT-29): 9.65 µM
IC50 [3]: 460 nM
IC50 (HCT-116): 22.2 µM
SMILES: O=C(Nc1ccc2[nH]ncc2c1)c1cccc(NC(=O)c2ccc(Br)cn2)c1
IC50 [2]: 19.6 µM

IC50 (A-375 [1]): 8.29 µM
IC50 (HT-29): 17.2 µM
IC50 [3]: 4110 nM
IC50 (HCT-116): 35.9 µM
SMILES: O=C(Nc1ccc2[nH]ncc2c1)c1cccc(NC(=O)c2ccccn2)c1
IC50 [2]: 28.2 µM

IC50 (A-375 [1]): 7.15 µM
IC50 (HT-29): 12.2 µM
IC50 [3]: 1570 nM
IC50 (HCT-116): 36.2 µM
SMILES: O=C(Nc1cccc(C(=O)Nc2ccc3[nH]ncc3c2)c1)c1ccc(F)cc1
IC50 [2]: 29.2 µM

IC50 (A-375 [1]): 9.87 µM
IC50 (HT-29): 20.5 µM
IC50 [3]: 4940 nM
IC50 (HCT-116): 26.2 µM
SMILES: O=C(Nc1cccc(C(=O)Nc2ccc3[nH]ncc3c2)c1)c1cccc(Cl)c1
IC50 [2]: 25.5 µM

IC50 (A-375 [1]): 8.46 µM
IC50 (HT-29): 19.6 µM
IC50 [3]: 6570 nM
IC50 (HCT-116): 35.5 µM
SMILES: O=C(Nc1ccc2[nH]ccc2c1)c1cccc(NC(=O)c2cccc(Cl)n2)c1
IC50 [2]: 19.2 µM

IC50 (A-375 [1]): 9.45 µM
IC50 (HT-29): 18.5 µM
IC50 [3]: 5270 nM
IC50 (HCT-116): 37.4 µM
SMILES: O=C(Nc1cccc(C(=O)Nc2ccc3[nH]ncc3c2)c1)c1ccc(Oc2ccccc2)cc1
IC50 [2]: 29.6 µM

IC50 (A-375 [1]): 4.56 µM
IC50 (HT-29): 8.99 µM
IC50 [3]: 1140 nM
IC50 (HCT-116): 19.7 µM
SMILES: O=C(Nc1ccc2[nH]ncc2c1)c1cccc(NC(=O)c2cc(Cl)ccn2)c1
IC50 [2]: 16.2 µM

IC50 (A-375 [1]): 2.85 µM
IC50 (HT-29): 10.9 µM
IC50 [3]: 750 nM
IC50 (HCT-116): 26.2 µM
SMILES: CC(C)(C)c1ccc(C(=O)Nc2cccc(C(=O)Nc3ccc4[nH]ncc4c3)c2)cc1
IC50 [2]: 18.4 µM

IC50 (A-375 [1]): 12.2 µM
IC50 (HT-29): 19.2 µM
IC50 [3]: 8710 nM
IC50 (HCT-116): 20.5 µM
SMILES: O=C(Nc1cccc(C(=O)Nc2ccc3[nH]ncc3c2)c1)c1cccc(F)c1
IC50 [2]: 38.4 µM

IC50 (A-375 [1]): 3.36 µM
IC50 (HT-29): 8.44 µM
IC50 (HCT-116): 23.3 µM
SMILES: CNC(=O)c1cc(Oc2ccc(NC(=O)Nc3ccc(Cl)c(C(F)(F)F)c3)cc2)ccn1 [SORAFENIB]
IC50 [2]: 16.4 µM

IC50 (A-375 [1]): 9.12 µM
IC50 (HT-29): 16.1 µM
IC50 [3]: 5220 nM
IC50 (HCT-116): 30.9 µM
SMILES: O=C(Nc1cccc(C(=O)Nc2ccc3[nH]ncc3c2)c1)c1ccccc1
IC50 [2]: 35.1 µM

IC50 (A-375 [1]): 10.5 µM
IC50 (HT-29): 21.1 µM
IC50 [3]: 5720 nM
IC50 (HCT-116): 35.2 µM
SMILES: O=C(Nc1cccc(C(=O)Nc2ccc3[nH]ccc3c2)c1)c1ccc(Oc2ccccc2)cc1
IC50 [2]: 21.6 µM
